High-throughput results from PubChem BioAssay.
The list is not random: actives were taken first. Their share in the collection is about 3.5%.
MrgX1 ag = activates human MrgX1 receptor signaling; Q96LB2; MrgX1-HEK293 cells, Fluo-4 calcium fluorescence, agonist mode; hits give high values; B-score at 10 µM; 0.44% of 310,000 active;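 active = calcium response B-score plate-corrected fluorescence ratio at least 3 library SD, with starting fluorescence B-score inside 5 SD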
Target sequence (Q96LB2 whole entry, looked up): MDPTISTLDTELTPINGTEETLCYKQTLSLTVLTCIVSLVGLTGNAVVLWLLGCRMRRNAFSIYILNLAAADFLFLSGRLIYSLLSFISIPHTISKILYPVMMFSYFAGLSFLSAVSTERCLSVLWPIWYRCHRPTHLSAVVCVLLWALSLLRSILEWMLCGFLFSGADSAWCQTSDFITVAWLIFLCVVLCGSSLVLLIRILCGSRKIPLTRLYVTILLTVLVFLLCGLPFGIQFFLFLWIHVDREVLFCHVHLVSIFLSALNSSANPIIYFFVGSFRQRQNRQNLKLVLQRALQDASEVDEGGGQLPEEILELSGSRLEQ
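Material: HEK293 cells stably expressing human MrgX1 receptor | Quantity: 15,000 cells per well | Times: Cells plated overnight, dye loaded 0.5 h 37 °C, 0.5 h room temperature | Measured by: Kinetic Fluo-4 NW fluorescence of intracellular calcium | Control set: Positive and negative controls per plate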
RGS4 pot = potentiators or activators of RGS4 | 0.92% of 310,000 active | HEK293 M3R/inducible RGS4, carbachol calcium flux Fluo4; hits give low values | B-score at 10 µM;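 active = B-score of the integrated calcium signal more than 4 SD below the library mean, with starting fluorescence not abnormally high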;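 also: negative B-score means reduced calcium response which marks RGS4 activation or potentiation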
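Material: Inducible-RGS4 HEK293 cells carrying M3 receptor; also added: carbachol at ECmax as muscarinic agonist stimulus; incubation: compound preincubation 20 min at room temperature before agonist; signal: Fluo4-AM (2 µM) calcium-flux fluorescence, kinetic read; measure: integrated calcium ratio converted to B score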
MrgX1 antagonist = blocks BAM8-22 activation of human MrgX1 receptor; MRGX1-HEK293 calcium flux, Fluo-4, BAM8-22 antagonism; hits give low values; Q96LB2; B-score at 10 µM; AID 588676; 1.3% of 310,000 active;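 active = calcium-response B-score plate-corrected more than 3 library SD below zero, starting fluorescence within 5 deviations, no agonist response on first addition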;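 also: peak minus trough fluorescence over baseline after final BAM8-22 challenge near maximal dose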
RGS4 block = human RGS4 inhibition; HEK293 M3R/RGS4 inducible, Fluo-4 calcium flux; hits give high values; triggered by carbachol at its EC20; B-score at 10 µM; 0.45% of 310,000 active; P49798;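 active = B-score, a plate-corrected calcium signal, over three deviations above library mean, with baseline fluorescence within five deviations of library mean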;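 also: RGS4 expression induced by doxycycline in cells with stable M3 receptor; B-score is computed from the integrated fluorescence ratio over baseline after carbachol; higher B-score means a larger calcium signal and so more RGS4 inhibition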
Target sequence (P49798 whole entry, looked up): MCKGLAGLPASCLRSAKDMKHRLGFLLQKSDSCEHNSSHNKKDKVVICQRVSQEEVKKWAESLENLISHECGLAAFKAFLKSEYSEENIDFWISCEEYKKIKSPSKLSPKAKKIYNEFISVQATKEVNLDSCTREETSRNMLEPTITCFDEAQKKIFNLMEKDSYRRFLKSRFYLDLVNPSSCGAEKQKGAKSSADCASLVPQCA
MrgX1 PAM = allosterically activates human MrgX1 receptor signaling. Q96LB2. MrgX1-HEK293, Fluo-4 calcium flux, FDSS; hits give high values. B-score at 10 µM. 0.63% of 310,000 active. AID 588675;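 active = plate-corrected calcium response at least 3 library SD above typical, normal starting fluorescence, not activating the receptor alone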;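 also: compound read alongside a low EC10 to EC30 dose of BAM8-22 agonist; peak minus trough fluorescence over baseline measured at the second addition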
MrgX1 ant reconf = confirmation of human MrgX1 receptor antagonists; shares compounds with MrgX1 antagonist; MrgX1-HEK293, BAM8-22 calcium flux, Fluo-4; hits give low values; remaining BAM8-22 calcium response % of control (hits give low values), % at 10 µM; 19% of 2,300 active;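 active = remaining agonist calcium response no higher than 100% minus 3 SD of agonist-only control wells, with starting fluorescence near control levels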;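 also: agonist BAM8-22 given at a near maximal EC90 to ECmax level; peak minus minimum fluorescence divided by baseline after agonist addition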
HEK293 Ca flux = activity in parental HEK293 cells lacking MrgX1 | shares compounds with MrgX1 antagonist | fluorescence ratio F(max-min)/F0 at 10 µM | AID 624111 | 2% of 4,000 active | Fluo-4 calcium fluorescence, FDSS;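 active = duplicate-averaged calcium fluorescence ratio at least three times the standard deviation of buffer wells, a nonspecific response in parental cells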
HEK293 Ca counter = activity in parental HEK293 cells without MrgX1; shares compounds with MrgX1 antagonist; parental HEK293 calcium flux, Fluo-4 fluorescence ratio; hits give high values; fluorescence ratio F(max-min)/F0 at 10 µM; 0.4% of 4,000 active; AID 624114;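 active = calcium fluorescence ratio, averaged over duplicates, at least 3 SD of the buffer-well ratio, meaning a nonspecific response in receptor-free cells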;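 also: untransfected parental HEK293 lacking MrgX1 used as counterscreen for MrgX1 allosteric activators; fluorescence change taken during the second addition on a kinetic imager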
HEK293 Ca cntr2 = MrgX1 activator counter-screen hit in parental HEK293 cells | fluorescence ratio F(max-min)/F0 at 10 µM | 8.7% of 4,000 active | AID 624115 | Fluo-4 calcium fluorescence (FDSS); hits give high values | shares compounds with MrgX1 antagonist;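 active = calcium fluorescence ratio at least three times the spread of buffer wells, meaning a non-specific response in parental cells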
Each line names hits and unclear results; the compound was inactive in the other large screens (follow-up assays come after a bar, where shown).

CCc1nc2nc(C)c(NS(=O)(=O)c3ccc(Cl)s3)c(=O)n2[nH]1	none
CC(C#N)Sc1nnc(-c2ccccc2F)n1C1CC1 (configuration not stated)	none
CC(C)CC(=O)/C(=C/c1ccc(N(C)C)cc1)n1cncn1	none
CCN(CC)CCCNc1ncnc2ccccc12	none
C=CCOC(=O)C1=C(C)N(C)C(=O)NC1c1cc2c(cc1Br)OCO2 (configuration not stated)	MrgX1 antagonist -4.7 | MrgX1 ant reconf 85% | HEK293 Ca flux inactive | HEK293 Ca counter inactive | HEK293 Ca cntr2 inactive
CC(C)(C)NC(=S)NNC(=O)[C@H]1C[C@@H]1c1ccccc1	none
CCCC1(C)NC(=O)c2ccccc2O1 (configuration not stated)	MrgX1 antagonist -4.9 | MrgX1 ant reconf inactive | HEK293 Ca flux inactive | HEK293 Ca counter inactive | HEK293 Ca cntr2 inactive
CCOc1ccc(CCNC(=O)COC(=O)CSc2ccccc2C)cc1OCC	none
CCCNc1c(F)c(F)c2c(C)c3ccccc3nc2c1F	RGS4 pot -7.49, MrgX1 antagonist -6.04 | MrgX1 ant reconf inactive | HEK293 Ca flux 0.364 | HEK293 Ca counter inactive | HEK293 Ca cntr2 89.9
CC(C)[C@H]1COCCS(=O)(=O)N1Cc1ccccc1F	MrgX1 antagonist -5.33 | MrgX1 ant reconf inactive | HEK293 Ca flux inactive | HEK293 Ca counter inactive | HEK293 Ca cntr2 inactive
O=C(/C=C/c1ccccc1[N+](=O)[O-])Oc1ccccc1	none
CCNc1nc2c(c(=O)[nH]c(=O)n2C)n1CC(C)C	MrgX1 antagonist -4.6 | MrgX1 ant reconf inactive | HEK293 Ca flux inactive | HEK293 Ca counter inactive | HEK293 Ca cntr2 inactive
CCCCn1c(N)c(N(CC(C)C)C(=O)c2cc(Cl)nc3ccccc23)c(=O)[nH]c1=O	none
COc1ccc(CNC(=O)C(c2ccco2)N(Cc2cccs2)C(=O)Cc2cccs2)cc1 (configuration not stated)	none
CCC1=NN2C(=N)/C(=C\c3ccc(OCCOc4ccc(NC(C)=O)cc4)c(OC)c3)C(=O)N=C2S1	none
COC(=O)c1cc(NC(=O)Nc2cccc(Cl)c2)ccc1Cl	MrgX1 antagonist -4.67 | MrgX1 ant reconf 82.3% | HEK293 Ca flux inactive | HEK293 Ca counter inactive | HEK293 Ca cntr2 inactive
CC[C@H](C)[C@@H](C(=O)NCCCCCCCCCCC(=O)N1CCN(C(=O)OC(C)(C)C)CC1)n1cc(CCCCCNC(=O)OC(C)(C)C)nn1	MrgX1 antagonist -12.5 (no result: RGS4 pot, RGS4 block) | MrgX1 ant reconf 43.9% | HEK293 Ca flux inactive | HEK293 Ca counter inactive | HEK293 Ca cntr2 inactive
CCCN(CCC)CCOc1cc(C)ccc1C(C)C	none
c1ccc(COc2ccc(OCCn3cncn3)cc2)cc1	MrgX1 antagonist -5.9 | MrgX1 ant reconf inactive | HEK293 Ca flux inactive | HEK293 Ca counter inactive | HEK293 Ca cntr2 inactive
COc1ccc(NC(=O)NCc2cccnc2)cc1	MrgX1 antagonist -7.6 | MrgX1 ant reconf inactive | HEK293 Ca flux inactive | HEK293 Ca counter inactive | HEK293 Ca cntr2 inactive
CCN1CC=C2C(C#N)=C(N)C(C#N)(C#N)C(c3cc(Cl)ccc3Cl)C2C1 (configuration not stated)	none
CCOC(=O)N1CCN(C(=O)C2CCN(Cc3nc(-c4ccccc4C)oc3C)CC2)CC1	MrgX1 antagonist -4.8 | MrgX1 ant reconf inactive | HEK293 Ca flux inactive | HEK293 Ca counter inactive | HEK293 Ca cntr2 inactive
CC1=C(C)CC(C(=O)NCCc2ccc(F)cc2)C(C(=O)O)C1 (configuration not stated)	none
Cc1ccccc1OCCCN1CCCC1	MrgX1 antagonist -7.2 | MrgX1 ant reconf inactive | HEK293 Ca flux inactive | HEK293 Ca counter inactive | HEK293 Ca cntr2 inactive
CCC1=NN2C(=N)/C(=C/c3ccc(OS(=O)(=O)c4ccc(C)cc4)c(OC)c3)C(=O)N=C2S1	none
CCc1nc2ccccc2c(NC(=O)CN2CC(C)CC(C)C2)c1C (configuration not stated)	none
O=C(NC1=NCCS1)c1ccc(Cl)c(S(=O)(=O)N2CCc3ccccc32)c1	none
Cc1cccc(C(=O)NCc2nnc(SCc3ccc(F)cc3)n2C)c1	MrgX1 antagonist -4.8 | MrgX1 ant reconf inactive | HEK293 Ca flux inactive | HEK293 Ca counter inactive | HEK293 Ca cntr2 inactive
COc1ccc(N=Cc2oc3ccc4ccccc4c3c2O)cc1	MrgX1 antagonist -5.1 | MrgX1 ant reconf 51% | HEK293 Ca flux inactive | HEK293 Ca counter inactive | HEK293 Ca cntr2 inactive
Cc1c(C(=O)N2CCN(c3ccccc3)CC2)sc2ncnc(N3CCC(C)CC3)c12	none
CCOc1nc(Nc2ccc(OC)cc2)nc(OCC)n1	none
CCN(CC)CCSc1nc(O)c(-c2ccccc2)c(=O)n1-c1ccccc1	none
Cn1c(=O)n(Cc2ccc(Br)cc2)c2ccccc21	MrgX1 antagonist -9.3 | MrgX1 ant reconf inactive | HEK293 Ca flux inactive | HEK293 Ca counter inactive | HEK293 Ca cntr2 inactive
COc1ccc(CC(=O)Nc2ccc(S(=O)(=O)Nc3cc(C)on3)cc2)cc1OC	none
CS(=O)(=O)N(CCc1ccccc1)CC(=O)NCC1CCCO1 (configuration not stated)	MrgX1 antagonist -6.7 | MrgX1 ant reconf inactive | HEK293 Ca flux inactive | HEK293 Ca counter inactive | HEK293 Ca cntr2 inactive
CC(C)N1CC23C=CC(O2)C(C(=O)OCc2ccccc2)C3C1=O (configuration not stated)	MrgX1 antagonist -5 | MrgX1 ant reconf inactive | HEK293 Ca flux inactive | HEK293 Ca counter inactive | HEK293 Ca cntr2 inactive
COCCn1c(C)cc(C(=O)CSc2nc3nc(C)cc(C)n3n2)c1C	none
CS/C(N)=N/C(=S)Nc1cccc(Cl)c1	MrgX1 antagonist -4.6 | MrgX1 ant reconf inactive | HEK293 Ca flux inactive | HEK293 Ca counter inactive | HEK293 Ca cntr2 inactive
CCCc1ncc(CN2CCC(C(=O)Nc3cccc(-c4cscn4)c3)CC2)cn1	none
